Assay [1] has as its target Toll-like receptor 2 (Mus musculus) (UniProt Q9QUN7). The assay can be described thus: Induction of TLR2-mediated mouse D1 dendritic cells maturation assessed as expression of CD54 and CD86 activation markers at 0.5 ug/ml after 24 hrs by flow cytometry in the presence of antagonist anti-TLR2 antibody treated 25 mins after anti-TLR2 antibody challenge.
The target is the same in assay [2]. The assay can be described thus: Induction of TLR2-mediated mouse D1 dendritic cells maturation assessed as expression of CD54 and CD86 activation markers at 0.5 ug/ml to 5 ug/ml after 24 hrs by flow cytometry in the presence of polymyxin B. The assay is classed as cell-based.
Assay [3] has the same target. The experiment in a line: Induction of TLR2-mediated mouse spleen B cells proliferation assessed as [3H]thymidin uptake at 0.02 ug/ml after 72 hrs. The method in brief:
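Purified mouse spleen B cells cultured with analogs at indicated concentrations for 72 h; proliferation by [3H]-thymidine uptake. Stimulation index = mean cpm stimulated / mean cpm unstimulated; mean SI ± SD of three independent experiments, each in triplicate.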

Assay [4] shares this target. The experiment in a line: Induction of TLR2-mediated mouse spleen B cells proliferation assessed as [3H]thymidin uptake at 0.16 ug/ml after 72 hrs in the presence of antagonist anti-TLR2 antibody treated 25 mins after anti-TLR2 antibody challenge. The assay is classed as functional, tissue-based.

The structures appear in SMILES notation. The source made the active and inactive calls. The calls are words filed in the database; no cut-off is given here.

Chain of Toll-like receptor 2 (Mus musculus) (Q9QUN7 whole entry): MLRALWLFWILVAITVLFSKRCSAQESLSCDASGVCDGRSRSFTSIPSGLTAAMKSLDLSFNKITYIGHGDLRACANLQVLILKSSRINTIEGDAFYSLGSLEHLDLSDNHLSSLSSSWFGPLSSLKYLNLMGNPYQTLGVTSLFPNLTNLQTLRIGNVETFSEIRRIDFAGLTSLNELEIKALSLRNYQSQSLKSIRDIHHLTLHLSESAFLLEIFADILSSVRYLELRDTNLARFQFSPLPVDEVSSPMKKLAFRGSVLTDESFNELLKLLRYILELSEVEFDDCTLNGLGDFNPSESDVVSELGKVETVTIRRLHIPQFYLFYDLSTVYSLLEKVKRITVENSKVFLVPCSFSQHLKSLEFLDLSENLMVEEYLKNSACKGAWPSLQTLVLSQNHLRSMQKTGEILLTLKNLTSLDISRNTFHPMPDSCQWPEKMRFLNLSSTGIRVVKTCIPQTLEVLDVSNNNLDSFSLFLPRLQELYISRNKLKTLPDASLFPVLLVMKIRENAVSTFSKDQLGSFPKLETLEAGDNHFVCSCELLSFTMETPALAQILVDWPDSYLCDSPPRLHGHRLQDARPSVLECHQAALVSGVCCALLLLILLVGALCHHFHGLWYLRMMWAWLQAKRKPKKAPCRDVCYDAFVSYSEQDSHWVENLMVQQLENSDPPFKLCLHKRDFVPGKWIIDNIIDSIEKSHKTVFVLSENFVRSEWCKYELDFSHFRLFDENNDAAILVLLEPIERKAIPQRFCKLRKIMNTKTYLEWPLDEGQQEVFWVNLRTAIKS

In the case of `CCCCCCCCCCCCCCCC(=O)OC[C@H](CSC[C@H](N)C(=O)N[C@@H](C)C(=O)NCC(=O)NCCOCCOCCOCCOCCOCCOCCOCCOCCOCCOCCOCCOCCOCCOCCOCCOCCOCCOCCOCCOCCOCCOCCOCCOCCOCCOCCOCCOCCOCCOCCOCCOCCOCCOCCOCCOCCOCCOCCOCCOCCOCCOCCOCCOCCOC)OC(=O)CCCCCCCCCCCCCCC`, the result in assay [1] and in assay [4] was inactive. The outcome in assay [2] and in assay [3] was Active.
For the compound `CCCCCCCCCCCCCCCC(=O)OC[C@H](CSC[C@H](NC(=O)COCCOCCOCCOCCOCCOCCOCCOCCOCCOCCOCCOCCOCCOCCOCCOCCOCCOCCOCCOCCOCCOCCOCCOCCOCCOCCOCCOCCOCCOCCOCCOCCOCCOCCOCCOCCOCCOCCOCCOCCOCCOCCOCCOCCOC)C(=O)N[C@@H](C)C(=O)NCC(=O)O)OC(=O)CCCCCCCCCCCCCCC`, the result in assay [1] and in assay [4] was inactive. The outcome in assay [2] and in assay [3] was Active.
Turning to `CCCCCCCCCCCCCCCC(=O)N[C@@H](CSC[C@@H](COC(=O)CCCCCCCCCCCCCCC)OC(=O)CCCCCCCCCCCCCCC)C(=O)N[C@@H](C)C(=O)NCC(=O)NCCOCCOCCOCCOCCOCCOCCOCCOCCOCCOCCOCCOCCOCCOCCOCCOCCOCCOCCOCCOCCOCCOCCOCCOCCOCCOCCOCCOCCOCCOCCOCCOCCOCCOCCOCCOCCOCCOCCOCCOCCOCCOCCOCCOCCOC`, the outcome in assay [1] and in assay [4] was inactive. Besides, the result in assay [2] and in assay [3] was Active.
As for `CCCCCCCCCCCCCCCC(=O)OC[C@H](CSC[C@H](N)C(=O)N[C@@H](C)C(=O)NCC(=O)NCCSSCCNC(=O)CNC(=O)OCCOCCOCCOCCOCCOCCOCCOCCOCCOCCOCCOCCOCCOCCOCCOCCOCCOCCOCCOCCOCCOCCOCCOCCOCCOCCOCCOCCOCCOCCOCCOCCOCCOCCOCCOCCOCCOCCOCCOCCOCCOCCOCCOCCO)OC(=O)CCCCCCCCCCCCCCC`, the outcome in assay [1] and in assay [4] was inactive. Besides, the outcome in assay [2] and in assay [3] was Active.

The record behind these values is ChEMBL document CHEMBL1155412, “Novel powerful water-soluble lipid immunoadjuvants inducing mouse dendritic cell maturation and B cell proliferation using TLR2 pathway” (Bioorg Med Chem Lett, 2010).
